Source: PMC9389372 (RSC Advances, 2022)

Assays:
[1] = target: Human acetylcholinesterase (Homo sapiens, UniProt P22303); test: AChE inhibition, modified Ellman's spectrophotometric method; type: biochemical; settings: read-out: AChE % inhibition, 10^−3 M
MAO-A = target: T1, MAO-A (Homo sapiens, UniProt P21397); test: MAO-A inhibition, in vitro fluorometric method; type: biochemical
T1 sequence (P21397 1-527): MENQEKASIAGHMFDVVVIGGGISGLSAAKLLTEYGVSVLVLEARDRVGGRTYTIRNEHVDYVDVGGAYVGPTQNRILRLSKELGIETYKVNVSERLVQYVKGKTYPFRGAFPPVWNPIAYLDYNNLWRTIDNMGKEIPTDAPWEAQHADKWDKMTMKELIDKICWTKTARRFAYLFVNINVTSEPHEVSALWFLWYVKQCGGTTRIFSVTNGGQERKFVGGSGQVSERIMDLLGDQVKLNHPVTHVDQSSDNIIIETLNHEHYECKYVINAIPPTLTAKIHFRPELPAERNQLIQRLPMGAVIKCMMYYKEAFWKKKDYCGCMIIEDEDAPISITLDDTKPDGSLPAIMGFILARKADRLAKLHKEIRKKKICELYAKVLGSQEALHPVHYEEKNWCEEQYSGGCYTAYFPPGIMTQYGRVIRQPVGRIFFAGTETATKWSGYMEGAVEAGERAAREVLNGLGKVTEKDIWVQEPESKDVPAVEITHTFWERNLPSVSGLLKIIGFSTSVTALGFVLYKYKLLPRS

Cytotoxicity, MTT assay = type: cell-based; settings: mouse, NIH/3T3 mouse embryonic fibroblast cells
Summary of the method: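 NIH/3T3 mouse embryonic fibroblasts, incubated according to the supplier's recommendation, were seeded at 1 × 10⁴ cells per well. Viability was read by MTT assay following the group's previously described standard procedure.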

beta amyloid 1–42 (Aβ42) = beta amyloid 1–42 (Aβ42) (Homo sapiens, UniProt P05067); test: fluorometric beta amyloid 1–42; type: biochemical; settings: read-out: Percent inhibition of beta amyloid 1–42 (Aβ42) peptide aggregation
Sequence of beta amyloid 1–42 (Aβ42) (P05067 672-713): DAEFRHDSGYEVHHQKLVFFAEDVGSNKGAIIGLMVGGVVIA

[2] = target: human butyrylcholinesterase (Homo sapiens, UniProt P06276); test: BChE inhibition, modified Ellman's spectrophotometric method; type: biochemical
Sequence of human butyrylcholinesterase (P06276 29-602): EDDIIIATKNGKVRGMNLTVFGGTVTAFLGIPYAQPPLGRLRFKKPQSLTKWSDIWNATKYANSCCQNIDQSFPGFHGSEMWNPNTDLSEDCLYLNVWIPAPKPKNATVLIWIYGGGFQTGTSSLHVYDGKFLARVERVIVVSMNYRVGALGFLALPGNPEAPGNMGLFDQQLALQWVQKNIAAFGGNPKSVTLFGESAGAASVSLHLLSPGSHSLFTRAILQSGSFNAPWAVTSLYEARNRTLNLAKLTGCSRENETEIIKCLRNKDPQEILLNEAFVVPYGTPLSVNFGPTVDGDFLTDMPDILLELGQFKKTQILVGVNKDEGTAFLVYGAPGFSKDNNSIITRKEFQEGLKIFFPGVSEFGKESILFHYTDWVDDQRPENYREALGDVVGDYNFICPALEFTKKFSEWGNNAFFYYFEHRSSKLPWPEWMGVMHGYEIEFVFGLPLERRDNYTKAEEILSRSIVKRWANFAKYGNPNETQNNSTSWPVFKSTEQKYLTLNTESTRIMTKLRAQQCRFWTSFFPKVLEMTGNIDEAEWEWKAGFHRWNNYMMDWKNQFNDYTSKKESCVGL

Sequence of Human acetylcholinesterase (P22303 32-614): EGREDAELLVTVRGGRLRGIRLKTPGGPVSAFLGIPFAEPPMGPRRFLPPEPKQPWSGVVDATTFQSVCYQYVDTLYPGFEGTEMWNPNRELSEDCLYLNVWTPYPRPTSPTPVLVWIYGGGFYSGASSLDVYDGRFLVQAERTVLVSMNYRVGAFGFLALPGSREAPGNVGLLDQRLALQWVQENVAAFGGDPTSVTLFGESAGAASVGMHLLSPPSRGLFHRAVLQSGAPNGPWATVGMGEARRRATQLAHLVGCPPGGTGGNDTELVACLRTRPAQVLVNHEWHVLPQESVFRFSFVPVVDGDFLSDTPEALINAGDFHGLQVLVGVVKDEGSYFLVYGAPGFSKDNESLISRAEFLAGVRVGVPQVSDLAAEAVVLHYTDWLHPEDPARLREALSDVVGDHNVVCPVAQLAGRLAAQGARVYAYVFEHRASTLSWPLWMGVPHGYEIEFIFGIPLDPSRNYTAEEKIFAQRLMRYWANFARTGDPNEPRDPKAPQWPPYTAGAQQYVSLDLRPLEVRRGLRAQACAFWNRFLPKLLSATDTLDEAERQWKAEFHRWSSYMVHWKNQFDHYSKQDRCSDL

With `CN(C)CCN1CCN(Cc2ccc(C(=O)Nc3nc4ccccc4s3)cc2)CC1` [4f, N-(Benzo[d]thiazol-2-yl)-4-((4-(2-(dimethylamino)ethyl)piperazine-1-yl)methyl)benzamide] the inhibition at 1000 µM [1] was 96.4 ± 1.4%, the IC50 (MAO-A) was greater than 100 µM and the inhibition at 100 µM (MAO-A; read-out: MAO-A % inhibition) was 41.3 ± 0.9%. It also gave an inhibition at 1000 µM (MAO-A; read-out: MAO-A % inhibition) of 67.9 ± 1.1%, an IC50 (Cytotoxicity, MTT assay) of 72.9 ± 2.7 µM and an inhibition at 0.01 µM (beta amyloid 1–42 (Aβ42)) of 58.6 ± 1.1%. For the same molecule, the inhibition at 0.1 µM (beta amyloid 1–42 (Aβ42)) was 80.8 ± 2.1%, the inhibition at 1 µM (beta amyloid 1–42 (Aβ42)) was 90.6 ± 3.1% and the inhibition at 10 µM (beta amyloid 1–42 (Aβ42)) was 97.3 ± 3.2%. The IC50 [2] was greater than 1000 µM, the inhibition at 100 µM ([2]; read-out: BChE % inhibition) was 32.8 ± 0.6% and the inhibition at 1000 µM ([2]; read-out: BChE % inhibition) was 45.3 ± 0.9%.
